Experimental data as given in ChEMBL document CHEMBL3860028, “Bioactive Phenanthrene and Bibenzyl Derivatives from the Stems of Dendrobium nobile” (J Nat Prod, 2016).
Values after ≈ are worked out from the molar mass of the structure shown.

Legend:
Alternaria brassicicola = experiment: Antifungal activity against Alternaria brassicicola after 4 to 14 days by serial dilution method; format: functional
Outline: (§1)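 Fungal strains kept on potato dextrose agar. Antifungal activity tested following NCCLS recommendations, with MIC values as the read-out. Prochloraz served as positive control.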

[1] = Cytotoxicity against human HeLa cells assessed as decrease in cell viability after 6 days by MTT assay; format: functional, cell-based; conditions: 144 h
Outline: (§2)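 Cell lines from College of Pharmacy, Hebei University, grown in DMEM with 5% fetal bovine serum at 37 °C under 5% CO2. Viability read by MTT method, IC50 values derived. Epirubicin served as positive control.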

[2] = Cytotoxicity against human MCF7 cells assessed as decrease in cell viability after 6 days by MTT assay; format: functional, cell-based; conditions: MCF7, 144 h; outline: as §2
[3] = Cytotoxicity against human A549 cells assessed as decrease in cell viability after 6 days by MTT assay; format: functional, cell-based; conditions: A549, 144 h; outline: as §2
[4] = Antifungal activity against Phytophthora parasitica var. nicotianae after 4 to 14 days by serial dilution method; format: functional; outline: as §1
Colletotrichum truncatum = experiment: Antifungal activity against Colletotrichum capsici after 4 to 14 days by serial dilution method; format: functional; outline: as §1
[5] = Antifungal activity against Bipolaris oryzae after 4 to 14 days by serial dilution method; format: functional
Outline: (§3)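 Fungus maintained on potato dextrose agar. Antifungal activity determined as MIC following NCCLS (National […] for Clinical Laboratory Standards) recommendations, with prochloraz as the reference antifungal.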

[6] = Antifungal activity against Diaporthe medusaea nitschke after 4 to 14 days by serial dilution method; format: functional; conditions: Diaporthe rudis; outline: as §1
[7] = Antifungal activity against Ceratocystis paradoxa moreau after 4 to 14 days by serial dilution method; format: functional; conditions: Thielaviopsis; outline: as §1
[8] = Antifungal activity against Exserohilum turcicum after 4 to 14 days by serial dilution method; format: functional; conditions: Setosphaeria turcica; outline: as §1
[9] = Antifungal activity against Pestallozzia theae after 4 to 14 days by serial dilution method; format: functional; outline: as §1
Alternaria citri = experiment: Antifungal activity against Alternaria citri after 4 to 14 days by serial dilution method; format: functional; outline: as §3

COc1cc(O)cc(CCc2ccc(O)c(OC)c2)c1 [GIGANTOL]
MIC (Alternaria brassicicola): 182 µM (≈ 50 µg/mL)
IC50 [1]: > 10 µM
IC50 [2]: > 10 µM
IC50 [3]: > 10 µM
MIC [4]: 365 µM (≈ 100 µg/mL)
MIC (Colletotrichum truncatum): 91.2 µM (≈ 25 µg/mL)
MIC [5]: 182 µM (≈ 50 µg/mL)
MIC [6]: 91.2 µM (≈ 25 µg/mL)
MIC [7]: 91.2 µM (≈ 25 µg/mL)
MIC [8]: 182 µM (≈ 50 µg/mL)
MIC [9]: 91.2 µM (≈ 25 µg/mL)
MIC (Alternaria citri): 91.2 µM (≈ 25 µg/mL)

COC1=CC(=O)c2c(ccc3cc(O)c(O)cc23)C1=O
MIC (Alternaria brassicicola): > 400 µM
IC50 [1]: > 10 µM
IC50 [2]: > 10 µM
IC50 [3]: > 10 µM
MIC [4]: > 400 µM
MIC (Colletotrichum truncatum): > 400 µM
MIC [5]: > 400 µM
MIC [6]: > 400 µM
MIC [7]: > 400 µM
MIC [8]: > 400 µM
MIC [9]: > 400 µM
MIC (Alternaria citri): > 400 µM

Oc1cccc(CCc2cc(O)cc(O)c2)c1
MIC (Alternaria brassicicola): > 400 µM
IC50 [1]: > 10 µM
IC50 [2]: > 10 µM
IC50 [3]: > 10 µM
MIC [4]: 218 µM (≈ 50.1 µg/mL)
MIC (Colletotrichum truncatum): 109 µM (≈ 25 µg/mL)
MIC [5]: 109 µM (≈ 25 µg/mL)
MIC [6]: 217 µM (≈ 50.1 µg/mL)
MIC [7]: 109 µM (≈ 25 µg/mL)
MIC [8]: 109 µM (≈ 25 µg/mL)
MIC [9]: 217 µM (≈ 50.1 µg/mL)
MIC (Alternaria citri): 109 µM (≈ 25 µg/mL)

COc1cc(O)cc(CCc2cccc(O)c2)c1 [BATATASIN III]
MIC (Alternaria brassicicola): 102 µM (≈ 25 µg/mL)
IC50 [1]: > 10 µM
IC50 [2]: > 10 µM
IC50 [3]: > 10 µM
MIC [4]: 205 µM (≈ 50.1 µg/mL)
MIC (Colletotrichum truncatum): 102 µM (≈ 25 µg/mL)
MIC [5]: 102 µM (≈ 25 µg/mL)
MIC [6]: 205 µM (≈ 50.1 µg/mL)
MIC [7]: 102 µM (≈ 25 µg/mL)
MIC [8]: 102 µM (≈ 25 µg/mL)
MIC [9]: 205 µM (≈ 50.1 µg/mL)
MIC (Alternaria citri): 102 µM (≈ 25 µg/mL)

COC1=CC(=O)C[C@@]2(CCc3cccc(O)c32)C1=O
MIC (Alternaria brassicicola): > 400 µM
IC50 [1]: 9.8 µM
IC50 [2]: 9.4 µM
IC50 [3]: 9.9 µM
MIC [4]: > 400 µM
MIC (Colletotrichum truncatum): > 400 µM
MIC [5]: > 400 µM
MIC [6]: > 400 µM
MIC [7]: > 400 µM
MIC [8]: > 400 µM
MIC [9]: > 400 µM
MIC (Alternaria citri): > 400 µM

COc1cc(O)c2c(c1)CCc1cc(O)c(-c3c(OC)cc4c(c3O)-c3ccc(O)cc3CC4)cc1-2
MIC (Alternaria brassicicola): > 400 µM
IC50 [1]: > 10 µM
IC50 [2]: > 10 µM
IC50 [3]: > 10 µM
MIC [4]: > 400 µM
MIC (Colletotrichum truncatum): > 400 µM
MIC [5]: > 400 µM
MIC [6]: > 400 µM
MIC [7]: > 400 µM
MIC [8]: > 400 µM
MIC [9]: > 400 µM
MIC (Alternaria citri): > 400 µM

COc1cc(O)c2c(c1)CCc1cccc(O)c1-2
MIC (Alternaria brassicicola): > 400 µM
IC50 [1]: > 10 µM
IC50 [2]: > 10 µM
IC50 [3]: > 10 µM
MIC [4]: > 400 µM
MIC (Colletotrichum truncatum): > 400 µM
MIC [5]: > 400 µM
MIC [6]: > 400 µM
MIC [7]: > 400 µM
MIC [8]: > 400 µM
MIC [9]: > 400 µM
MIC (Alternaria citri): > 400 µM

O=C1C=CC(=O)C2=C1CCc1cc(O)ccc12
MIC (Alternaria brassicicola): > 400 µM
IC50 [1]: > 10 µM
IC50 [2]: > 10 µM
IC50 [3]: > 10 µM
MIC [4]: > 400 µM
MIC (Colletotrichum truncatum): > 400 µM
MIC [5]: > 400 µM
MIC [6]: > 400 µM
MIC [7]: > 400 µM
MIC [8]: > 400 µM
MIC [9]: > 400 µM
MIC (Alternaria citri): > 400 µM

COc1cc(O)c2c(c1)CCc1cc(O)ccc1-2 [LUSIANTHRIDIN]
MIC (Alternaria brassicicola): > 400 µM
IC50 [1]: > 10 µM
IC50 [2]: > 10 µM
IC50 [3]: > 10 µM
MIC [4]: > 400 µM
MIC (Colletotrichum truncatum): > 400 µM
MIC [5]: > 400 µM
MIC [6]: > 400 µM
MIC [7]: > 400 µM
MIC [8]: > 400 µM
MIC [9]: > 400 µM
MIC (Alternaria citri): > 400 µM

COc1cc(O)cc2ccc3cccc(O)c3c12 [MOSCATIN]
MIC (Alternaria brassicicola): > 400 µM
IC50 [1]: > 10 µM
IC50 [2]: > 10 µM
IC50 [3]: > 10 µM
MIC [4]: > 400 µM
MIC (Colletotrichum truncatum): > 400 µM
MIC [5]: > 400 µM
MIC [6]: > 400 µM
MIC [7]: > 400 µM
MIC [8]: > 400 µM
MIC [9]: > 400 µM
MIC (Alternaria citri): > 400 µM

COc1cc(O)cc2c1-c1c(O)cccc1CC2 [HIRCINOL]
MIC (Alternaria brassicicola): > 400 µM
IC50 [1]: > 10 µM
IC50 [2]: > 10 µM
IC50 [3]: > 10 µM
MIC [4]: > 400 µM
MIC (Colletotrichum truncatum): > 400 µM
MIC [5]: > 400 µM
MIC [6]: > 400 µM
MIC [7]: > 400 µM
MIC [8]: > 400 µM
MIC [9]: > 400 µM
MIC (Alternaria citri): > 400 µM

COc1cc(O)c2c(c1-c1c(OC)cc(O)c3c1CCc1cc(O)ccc1-3)CCc1cc(O)ccc1-2
MIC (Alternaria brassicicola): > 400 µM
IC50 [1]: > 10 µM
IC50 [2]: > 10 µM
IC50 [3]: > 10 µM
MIC [4]: > 400 µM
MIC (Colletotrichum truncatum): > 400 µM
MIC [5]: > 400 µM
MIC [6]: > 400 µM
MIC [7]: > 400 µM
MIC [8]: > 400 µM
MIC [9]: > 400 µM
MIC (Alternaria citri): > 400 µM

COc1cc(O)cc(CCc2ccccc2)c1
MIC (Alternaria brassicicola): > 400 µM
IC50 [1]: > 10 µM
IC50 [2]: > 10 µM
IC50 [3]: > 10 µM
MIC [4]: 219 µM (≈ 50.1 µg/mL)
MIC (Colletotrichum truncatum): 110 µM (≈ 25 µg/mL)
MIC [5]: 110 µM (≈ 25 µg/mL)
MIC [6]: 219 µM (≈ 50.1 µg/mL)
MIC [7]: 110 µM (≈ 25 µg/mL)
MIC [8]: 110 µM (≈ 25 µg/mL)
MIC [9]: 219 µM (≈ 50.1 µg/mL)
MIC (Alternaria citri): 110 µM (≈ 25 µg/mL)

COc1cc2c(c(O)c1OC)-c1ccc(O)cc1CC2 [EPHEMERANTHOL A]
MIC (Alternaria brassicicola): > 400 µM
IC50 [1]: > 10 µM
IC50 [2]: > 10 µM
IC50 [3]: > 10 µM
MIC [4]: > 400 µM
MIC (Colletotrichum truncatum): > 400 µM
MIC [5]: > 400 µM
MIC [6]: > 400 µM
MIC [7]: > 400 µM
MIC [8]: > 400 µM
MIC [9]: > 400 µM
MIC (Alternaria citri): > 400 µM

COc1c(O)cc2ccc3cc(O)ccc3c2c1OC [NUDOL]
MIC (Alternaria brassicicola): > 400 µM
IC50 [1]: > 10 µM
IC50 [2]: > 10 µM
IC50 [3]: > 10 µM
MIC [4]: > 400 µM
MIC (Colletotrichum truncatum): > 400 µM
MIC [5]: > 400 µM
MIC [6]: > 400 µM
MIC [7]: > 400 µM
MIC [8]: > 400 µM
MIC [9]: > 400 µM
MIC (Alternaria citri): > 400 µM

COC1=CC(=O)C[C@H]2CC(=O)c3cccc(O)c3[C@@]12O
MIC (Alternaria brassicicola): > 400 µM
IC50 [1]: > 10 µM
IC50 [2]: > 10 µM
IC50 [3]: > 10 µM
MIC [4]: > 400 µM
MIC (Colletotrichum truncatum): > 400 µM
MIC [5]: > 400 µM
MIC [6]: > 400 µM
MIC [7]: > 400 µM
MIC [8]: > 400 µM
MIC [9]: > 400 µM
MIC (Alternaria citri): > 400 µM

COc1cc(OC)c2c(cc(O)c3cccc(O)c32)c1-c1ccc(O)c2c1ccc1cc(O)cc(OC)c12
MIC (Alternaria brassicicola): > 400 µM
IC50 [1]: > 10 µM
IC50 [2]: > 10 µM
IC50 [3]: > 10 µM
MIC [4]: > 400 µM
MIC (Colletotrichum truncatum): > 400 µM
MIC [5]: > 400 µM
MIC [6]: > 400 µM
MIC [7]: > 400 µM
MIC [8]: > 400 µM
MIC [9]: > 400 µM
MIC (Alternaria citri): > 400 µM
